This note sets out measurements from ChEMBL document CHEMBL5042537, “Synthesis and Characterization of 5-(2-Fluoro-4-[11C]methoxyphenyl)-2,2-dimethyl-3,4-dihydro-2H-pyrano[2,3-b]pyridine-7-carboxamide as a PET Imaging Ligand for Metabotropic Glutamate Receptor 2” (J Med Chem, 2022).

The nature of series [1]: Permeability of the compound in Sprague-Dawley rat brain striatum at 1 to 30 mins by CT scan. The class given is ADME, tissue-based. To be noted: time 1-30 min. A digest of the protocol: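 Male Sprague–Dawley rats under isoflurane anaesthesia were injected iv via tail vein with the [11C] tracer (63.0–87.3 MBq). Dynamic PET ran for 60 min, reconstructed by MLEM, with a CT scan for attenuation correction. Striatal SUV time-activity curves were derived, and images were summed over 1–30 min.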

A short description of series [2]: Lipophilicity, LogD at pH 7.4 of the compound by shake flask method. The class given is physicochemical. Conditions: buffer. A digest of the protocol: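 Shake-flask method: 0.1 mg compound in n-octanol/PBS pH 7.4 (1.0 mL each), vortexed 1 min and shaken at 37 °C overnight. Each phase was quantified by HPLC peak area at 254 nm, and LogD = log(octanol/PBS). Run at least three times.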

A short description of series [3]: Stability of the compound in rat liver microsome measured at 60 min. The class given is ADME. To be noted: liver microsomes, read-out: Stability. The method, boiled down: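 Compound (1.5 μL of 1 mM DMSO stock) in PBS was preincubated at 37 °C, then Sprague–Dawley rat liver microsomes and NADPH (10 mM stock) were added. After 60 min at 37 °C, reactions were quenched with cold acetonitrile and analysed by HPLC against an internal standard. Stability = 60 min/0 min peak area × 100%; at least three repeats.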

Series [4] is described as follows: Stability of the compound in rat plasma measured at 60 min. The class given is ADME, cell-free. To be noted: read-out: Stability. A digest of the protocol: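 Compound (2.5 μL of 1 mM DMSO stock) was incubated in 100 μL rat serum at 37 °C for 60 min, then quenched with ice-cold acetonitrile and centrifuged. Supernatant was analysed by HPLC against an internal standard. Stability = peak area at 60 min / peak area at 0 min × 100%; at least three repeats.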

The target in series [5] is T1, Metabotropic glutamate receptor 2 (Homo sapiens, UniProt Q14416). In words: Negative allosteric modulation activity at human recombinant mGlur2 at 30 nM by cAMP Glosensor assay. The class given is functional. Conditions: filed as negative allosteric modulator. A digest of the protocol:
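Flp-In T-REx-293 cells with tetracycline-inducible mGluR2 (induced with 1 μg/mL tetracycline) were transfected with pGloSensor-21F and plated at 15,000 cells/well in BME with 1% dialyzed FBS. Split-luciferase cAMP read-out was taken with 0.1 μM isoproterenol and increasing L-glutamate. Glutamate curves were fitted to an allosteric operational model; three independent assays in triplicate.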
Target sequence in this assay (Q14416 19-872 limits assumed): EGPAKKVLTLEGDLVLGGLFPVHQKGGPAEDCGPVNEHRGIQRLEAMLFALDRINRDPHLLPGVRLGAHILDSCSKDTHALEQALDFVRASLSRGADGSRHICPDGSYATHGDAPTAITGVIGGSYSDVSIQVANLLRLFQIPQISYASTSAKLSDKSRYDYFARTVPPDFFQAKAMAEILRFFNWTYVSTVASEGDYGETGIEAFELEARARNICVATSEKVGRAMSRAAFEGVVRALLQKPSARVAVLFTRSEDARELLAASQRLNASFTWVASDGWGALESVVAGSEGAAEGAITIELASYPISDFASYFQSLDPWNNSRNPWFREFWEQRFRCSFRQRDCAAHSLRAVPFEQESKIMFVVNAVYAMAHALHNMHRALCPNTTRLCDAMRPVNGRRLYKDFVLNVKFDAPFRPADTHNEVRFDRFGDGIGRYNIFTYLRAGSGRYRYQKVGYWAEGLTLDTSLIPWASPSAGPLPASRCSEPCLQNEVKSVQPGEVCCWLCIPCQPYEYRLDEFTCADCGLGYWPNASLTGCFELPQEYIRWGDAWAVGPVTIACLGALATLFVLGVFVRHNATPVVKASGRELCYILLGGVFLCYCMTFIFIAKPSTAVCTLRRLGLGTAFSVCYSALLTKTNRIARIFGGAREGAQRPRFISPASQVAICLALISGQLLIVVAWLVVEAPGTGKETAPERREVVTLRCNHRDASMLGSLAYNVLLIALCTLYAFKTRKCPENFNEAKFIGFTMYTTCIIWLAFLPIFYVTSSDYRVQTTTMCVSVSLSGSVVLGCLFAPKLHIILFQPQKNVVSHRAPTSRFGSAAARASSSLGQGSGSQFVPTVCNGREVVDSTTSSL

For series [6], the target named is T1, Metabotropic glutamate receptor 2. In words: Binding affinity to human recombinant mGlur2 assessed as inhibition constant by cAMP Glosensor assay.
Target sequence in this assay (Q14416 whole entry): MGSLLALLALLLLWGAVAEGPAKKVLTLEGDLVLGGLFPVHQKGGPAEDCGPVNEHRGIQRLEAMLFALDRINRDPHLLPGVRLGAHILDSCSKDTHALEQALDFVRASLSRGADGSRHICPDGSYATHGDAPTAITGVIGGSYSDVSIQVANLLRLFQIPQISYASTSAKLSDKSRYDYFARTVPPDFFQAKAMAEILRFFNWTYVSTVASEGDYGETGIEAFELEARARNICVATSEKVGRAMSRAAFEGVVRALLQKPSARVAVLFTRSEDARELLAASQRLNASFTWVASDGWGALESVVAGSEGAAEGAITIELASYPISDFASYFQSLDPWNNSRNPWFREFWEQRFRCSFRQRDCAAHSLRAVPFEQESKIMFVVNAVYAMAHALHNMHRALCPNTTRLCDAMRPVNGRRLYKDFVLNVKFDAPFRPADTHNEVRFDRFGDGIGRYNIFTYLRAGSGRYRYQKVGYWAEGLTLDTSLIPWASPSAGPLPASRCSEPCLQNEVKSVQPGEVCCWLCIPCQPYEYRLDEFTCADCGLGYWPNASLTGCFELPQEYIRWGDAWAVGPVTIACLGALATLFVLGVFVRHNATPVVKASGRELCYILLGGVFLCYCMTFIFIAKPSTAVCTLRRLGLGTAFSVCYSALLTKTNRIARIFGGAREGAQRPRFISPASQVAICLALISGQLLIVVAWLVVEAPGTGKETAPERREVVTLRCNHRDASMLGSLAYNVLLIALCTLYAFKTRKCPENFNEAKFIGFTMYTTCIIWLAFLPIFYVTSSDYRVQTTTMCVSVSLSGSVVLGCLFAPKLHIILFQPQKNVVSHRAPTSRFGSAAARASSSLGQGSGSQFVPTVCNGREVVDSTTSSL
A short description of series [7]: Drug uptake in Sprague-Dawley rat brain cortex mGlr2 rich region by CT scan. The class given is ADME, tissue-based. To be noted: in vivo. The method, boiled down: (§1)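 Male Sprague–Dawley rats (285–421 g) under isoflurane received [11C] tracer (63.0–87.3 MBq) iv via tail vein, followed by 60 min dynamic PET with CT for attenuation correction. Blockers were given iv 1 or 20 min before tracer, at 0.5 mg/kg (10% ethanol/5% Tween-80/saline) or 0.2 mg/kg (10% DMSO/5% Tween-20/PBS). Regional accumulation was taken over 2–30 min and compared with baseline scans.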

Series [8] in a line: Drug uptake in Sprague-Dawley rat brain thalamus mGlr2 rich region assessed as decrease in drug accumulation pretreated with 4-(8-bromo-2-oxo-2,3-dihydro-1H-benzo[b][1,4]diazepin-4-yl)picolinonitrile at 0.2 mg/kg, iv for 20 min before administration of tracer injection by CT scan. Conditions: in vivo, pooled result: one value given for 4 cell lines, strains, targets or settings. The class given is ADME, organism-based. The method, boiled down: as §1

Series [9] in a line: Drug metabolism in Cynomolgus monkey plasma assessed as parent compound remaining pretreated with 4-(4-fluorophenyl)-5-((1-methyl-1H-pyrazol-3-yl)methoxy)picolinamide at 1 mg/kg, iv for 20 mins before administration of tracer injection measured after 120 mins by CT scan. The class given is ADME, organism-based, Macaca fascicularis. To be noted: read-out: Stability. The method, boiled down: (§2)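 Cynomolgus monkey (female, 5.0 kg) given tracer as a 3 min iv infusion, with blocker 1.0 mg/kg iv 20 min before. Plasma samples from 5–120 min were analysed by automated column-switching radioHPLC (capture column, then C18 with acetonitrile:0.1 M ammonium formate 45:55, 0.1% TFA). Eluate was collected in 1 min fractions and gamma-counted to give percent parent.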

A short description of series [10]: Drug uptake in Sprague-Dawley rat brain thalamus mGlr2 rich region assessed as decrease in drug accumulation pretreated with 4-(8-bromo-2-oxo-2,3-dihydro-1H-benzo[b][1,4]diazepin-4-yl)picolinonitrile at 0.2 mg/kg, iv for 1 min before administration of tracer injection by CT scan. Conditions: in vivo. The class given is ADME, organism-based. A digest of the protocol:
as §1

Series [11] can be described thus: Drug metabolism in Cynomolgus monkey plasma assessed as retention time of metabolite by measuring pretreated with 4-(4-fluorophenyl)-5-((1-methyl-1H-pyrazol-3-yl)methoxy)picolinamide at 1 mg/kg, iv for 20 min before administration of tracer injection by CT scan. The class given is ADME, organism-based, Macaca fascicularis. To be noted: in vivo. The method, boiled down: as §2

A short description of series [12]: Drug uptake in Sprague-Dawley rat brain cortex mGlr2 rich region assessed as decrease in drug accumulation pretreated with 4-(4-fluorophenyl)-5-((1-methyl-1H-pyrazol-3-yl)methoxy)picolinamide at 0.5 mg/kg, iv for 1 min before administration of tracer injection by CT scan. The class given is ADME, organism-based. Conditions: in vivo. A digest of the protocol: as §1

A short description of series [13]: Drug uptake in Sprague-Dawley rat brain […] rich region assessed as decrease in drug accumulation pretreated with 4-(8-bromo-2-oxo-2,3-dihydro-1H-benzo[b][1,4]diazepin-4-yl)picolinonitrile at 0.2 mg/kg, iv for 1 min before administration of tracer injection by CT scan. The class given is ADME, organism-based. Conditions: in vivo. A digest of the protocol: as §1

Series [14] can be described thus: Drug uptake in Sprague-Dawley rat brain cerebellum mGlr2 rich region assessed as decrease in drug accumulation pretreated with 4-(8-bromo-2-oxo-2,3-dihydro-1H-benzo[b][1,4]diazepin-4-yl)picolinonitrile at 0.2 mg/kg, iv for 20 min before administration of tracer injection by CT scan. The class given is ADME, organism-based. To be noted: in vivo. The method, boiled down:
as §1

Series [15] in a line: Drug uptake in Sprague-Dawley rat brain cerebellum mGlr2 rich region by CT scan. The class given is ADME, tissue-based. To be noted: in vivo. The method, boiled down: as §1
Series [16] can be described thus: Drug uptake in Sprague-Dawley rat brain cerebellum mGlr2 rich region assessed as decrease in drug accumulation pretreated with 4-(8-bromo-2-oxo-2,3-dihydro-1H-benzo[b][1,4]diazepin-4-yl)picolinonitrile at 0.2 mg/kg, iv for 1 min before administration of tracer injection by CT scan. The class given is ADME, organism-based. To be noted: in vivo. A digest of the protocol: as §1

Series [17] is described as follows: Drug uptake in Sprague-Dawley rat brain striatum mGlr2 rich region by CT scan. The class given is ADME, tissue-based. To be noted: in vivo. A digest of the protocol: as §1
Series [18] can be described thus: Drug uptake in Sprague-Dawley rat brain thalamus mGlr2 rich region by CT scan. The class given is ADME, tissue-based. Conditions: in vivo. The method, boiled down: as §1
A short description of series [19]: Drug uptake in Sprague-Dawley rat brain striatum mGlr2 rich region assessed as decrease in drug accumulation pretreated with 4-(4-fluorophenyl)-5-((1-methyl-1H-pyrazol-3-yl)methoxy)picolinamide at 0.5 mg/kg, iv for 1 min before administration of tracer injection by CT scan. The class given is ADME, organism-based. To be noted: in vivo, pooled result: one value given for 4 cell lines, strains, targets or settings. The method, boiled down:
as §1

The nature of series [20]: Drug metabolism in Cynomolgus monkey plasma assessed as parent compound remaining pretreated with 4-(4-fluorophenyl)-5-((1-methyl-1H-pyrazol-3-yl)methoxy)picolinamide at 1 mg/kg, iv for 20 mins before administration of tracer injection measured after 30 mins by CT scan. The class given is ADME, organism-based, Macaca fascicularis. To be noted: read-out: Stability. A digest of the protocol: as §2

Series [21] in a line: Drug uptake in Sprague-Dawley rat brain thalamus mGlr2 rich region assessed as decrease in drug accumulation pretreated with 4-(4-fluorophenyl)-5-((1-methyl-1H-pyrazol-3-yl)methoxy)picolinamide at 0.5 mg/kg, iv for 1 min before administration of tracer injection by CT scan. The class given is ADME, organism-based. Conditions: in vivo. The method, boiled down: as §1
Series [22] is described as follows: Drug uptake in Sprague-Dawley rat brain hypothalamus mGlr2 rich region by CT scan. Conditions: in vivo. The class given is ADME, tissue-based. A digest of the protocol: as §1
Series [23] in a line: Drug uptake in Sprague-Dawley rat brain striatum mGlr2 rich region assessed as decrease in drug accumulation pretreated with 4-(8-bromo-2-oxo-2,3-dihydro-1H-benzo[b][1,4]diazepin-4-yl)picolinonitrile at 0.2 mg/kg, iv for 1 min before administration of tracer injection by CT scan. The class given is ADME, organism-based. Conditions: in vivo. The method, boiled down:
as §1

Series [24] in a line: Drug uptake in Sprague-Dawley rat brain hippocampus mGlr2 rich region by CT scan. The class given is ADME, tissue-based. To be noted: in vivo. A digest of the protocol:
as §1

Series [25] is described as follows: Drug uptake in Sprague-Dawley rat brain hypothalamus mGlr2 rich region assessed as decrease in drug accumulation pretreated with 4-(8-bromo-2-oxo-2,3-dihydro-1H-benzo[b][1,4]diazepin-4-yl)picolinonitrile at 0.2 mg/kg, iv for 1 min before administration of tracer injection by CT scan. The class given is ADME, organism-based. To be noted: in vivo. The method, boiled down: as §1

Series [26] in a line: Drug uptake in Sprague-Dawley rat brain hippocampus mGlr2 rich region assessed as decrease in drug accumulation pretreated with 4-(8-bromo-2-oxo-2,3-dihydro-1H-benzo[b][1,4]diazepin-4-yl)picolinonitrile at 0.2 mg/kg, iv for 1 min before administration of tracer injection by CT scan. Conditions: in vivo. The class given is ADME, organism-based. The method, boiled down:
as §1

Series [27] can be described thus: Permeability of the compound across blood brain barrier in Sprague-Dawley rat after 4 mins by CT scan. The class given is ADME, tissue-based. The method, boiled down: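 Male Sprague–Dawley rats (285–421 g) under isoflurane (1.0–1.5%) in oxygen. [11C]tracer (63.0–87.3 MBq) given iv via tail-vein catheter. Dynamic PET ran 60 min from injection, followed by CT for anatomy and attenuation correction. Data were reconstructed by MLEM into 24 frames. Regional brain uptake was expressed as SUV time-activity curves.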

Series [28] in a line: Drug uptake in Sprague-Dawley rat brain striatum mGlr2 rich region assessed as decrease in drug accumulation pretreated with 4-(8-bromo-2-oxo-2,3-dihydro-1H-benzo[b][1,4]diazepin-4-yl)picolinonitrile at 0.2 mg/kg, iv for 20 min before administration of tracer injection by CT scan. The class given is ADME, organism-based. To be noted: in vivo. A digest of the protocol: as §1

A word on the logD: it is lipophilicity at a set pH, counting ionised and neutral species. A word on the Ki: it is a measure of affinity in units of concentration, obtained from inhibition or displacement.

Active and inactive are the calls of the source. The calls are words filed in the database; no cut-off is given here.

Compound `Cn1ccc(COc2cnc(C(N)=O)cc2-c2ccc(O[11CH3])cc2F)n1` returned an SUVmax in [1] of 1.2.

Compound `COc1ccc(-c2cc(C(N)=O)nc3c2CCC(C)(C)O3)c(F)c1` showed a logD in series [2] of 2.94. Besides, the remaining at 1 h came to 47.8% in series [3] and 94.5% in series [4].

For the compound `CC1(C)CCc2c(-c3ccc(F)cc3F)cc(C(N)=O)nc2O1`, the logD in series [2] is listed as 2.81. Also, the remaining at 1 h in [3] is 94.5%; in [4] it was 95.3%. Further, the outcome in series [5] was Active. The Ki in series [6] turned out to be 59 nM.

Turning to `[11CH3]Oc1cc(CN2CCc3c(-c4ccc(F)cc4F)cc(C(N)=O)nc3C2)ccn1`, the SUVmax in series [1] came out at 1.7.

In the case of `CC1(C)CCc2c(-c3ccc(O[11CH3])cc3F)cc(C(N)=O)nc2O1`, the Drug uptake result in [7] was “Active”; in series [8], 12.7%; in series [10] it was 41.7%; in series [12], 38.5%; in [13] it was 39.6%; in [14] it was 15.2%. In addition, the Drug uptake entry in series [15] was “Active”; in series [16], 39.6%; in series [17] it was “Active”; in series [18], “Active”; in [19], 22.4%; in [21], 17.1%. In addition, the Drug uptake entry is reported as “Active” in [22]; 41.7% in series [23]; “Active” in [24]; 42.6% in series [25]; 41.7% in series [26]; 11.1% in [28]. The remaining at 20 min in [9] amounted to 24.8%; in series [20] it was 53%. Further, in series [11], the Retention_time stood at 2 min. This compound also returned an SUV in series [27] of 7.5.
